Series [1] relates to Human immunodeficiency virus 1. As to the kind of experiment: Tested in vitro against human immunodeficiency virus (HIV) infected CEM cells using XTT assay (LAV-BRU strain). Format: functional, organism-based. Conditions: Human immunodeficiency virus 1, CCRF-CEM; call rule not given here. In outline:
(§1)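 Anti-HIV XTT assay in HIV-infected CEM cells, using the LAV-BRU or HIV-HRF strain as the line names. The value is the 50% inhibitory concentration. The top concentration tested was 100 μM, and inactivity there is scored NA.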
On the technique in general: Tetrazolium dyes change colour on reduction, which living cells bring about.

The test system of series [2] is Human alphaherpesvirus 2. As to the kind of experiment: (§2) Tested in vitro against HSV 2 G strain in vero cells. It is filed as functional, organism-based. Conditions: Human alphaherpesvirus 2, Vero. The method, boiled down:
(§3)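 Plaque reduction assay against HSV-2 strain G in Vero cells, giving a 50% inhibitory concentration. The top concentration tested was 100 μM, and inactivity there is scored NA.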

For series [3], the system named is Human betaherpesvirus 5. As to the kind of experiment: (§4) Tested in vitro against HCMV AD-169 strain in MRC-5 cells. It is filed as functional, organism-based. Conditions: Human betaherpesvirus 5, MRC5. The method, boiled down:
(§5)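 Plaque reduction assay against HCMV strain AD-169 in MRC-5 cells, giving a 50% inhibitory concentration. The top concentration tested was 100 μM, and inactivity there is scored NA.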

Series [4] is described as follows: Ratio between TC50 against human immunodeficiency virus infected CEM cells and IC50 against CEM cells. Format: functional, CCRF-CEM. The method, boiled down:
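Selectivity index is TC50 divided by IC50. TC50 is the 50% toxic concentration from the XTT assay in CEM cells. IC50 is the 50% inhibitory concentration from the XTT assay in HIV-infected CEM cells.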

Series [5] is described as follows: as §4. It is filed as ADME, organism-based, MRC5. Conditions: human betaherpesvirus 5, MRC-5 cells; read-out: TC50 (the source's name).
A short description of series [6]: as §2. Format: organism-based. Conditions: human alphaherpesvirus 2, Vero cells; read-out: TC50 (the source's name).
Series [7] relates to CCRF-CEM. Nature of the series: Cell growth toxicity against CEM cells after treatment with compound for 72 hours. It is filed as functional. Conditions: Homo sapiens. In outline:
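Cytotoxicity in CEM cells: cells counted after 72 h drug exposure; the value is the concentration giving 50% cell growth toxicity.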

The nature of series [8]: Toxic concentration, in CEM cells estimated by the XTT assay. It is filed as toxicity, cell-based. Conditions: human, CCRF-CEM (CEM) cells; read-out: TC50 (the source's name).
For series [9], the system named is Human immunodeficiency virus 1. As to the kind of experiment: Tested in vitro against human immunodeficiency virus (HIV) infected CEM cells using XTT assay (HIV-HRF strain). Format: functional, organism-based. Conditions: Human immunodeficiency virus 1, CCRF-CEM. In outline:
as §1

The nature of series [10]: Tested in vitro against HCMV from WI-38 cells. Format: organism-based. Conditions: human betaherpesvirus 5, WI-38 cells; read-out: TC50 (the source's name).
Series [11] has as its system Human betaherpesvirus 5. Nature of the series: Tested in vitro against HCMV from WI-38 cells; NA= not active at 100 uM as determined in WI-38 cells. It is filed as functional, organism-based.
Series [12] deals with Human alphaherpesvirus 2. Nature of the series: Tested in vitro against HSV 2 G strain in vero cells; NA= not active at 100 uM. Format: functional, organism-based. The method, boiled down:
as §3

In series [13] the test system is Human betaherpesvirus 5. Nature of the series: Tested in vitro against HCMV AD-169 strain in MRC-5 cells; NA= not active at 100 uM. Format: functional, organism-based. Conditions: mrc5. The method, boiled down:
as §5

Series [14] concerns Human immunodeficiency virus 1. Nature of the series: Tested in vitro against human immunodeficiency virus (HIV) infected CEM cells using XTT assay (HIV-HRF strain); NA = not active at 100 uM. Conditions: ccrf-cem. Format: functional, organism-based. The method, boiled down: as §1
Series [15] is described as follows: Tested in vitro against HSV 2 from Wi-38 cells. Conditions: human alphaherpesvirus 2, WI-38 cells; read-out: TC50 (the source's name). Format: organism-based.
Series [16] relates to Human alphaherpesvirus 2. Nature of the series: Tested in vitro against HSV 2 from WI-38 cells; NA= not active at 100 uM. Format: functional, organism-based.
The subject of series [17] is Human betaherpesvirus 5. Nature of the series: Tested in vitro against HCMV from WI-38 cells; NA= not active at 100 uM. It is filed as functional, organism-based.
Series [18] relates to Human immunodeficiency virus 1. As to the kind of experiment: Tested in vitro against human immunodeficiency virus (HIV) infected CEM cells using XTT assay (LAV-BRU strain); NA = not active at 100 uM. Format: functional, organism-based. Conditions: ccrf-cem. The method, boiled down: as §1
Series [19] in a line: Tested in vitro against HSV 2 from WI-38 cells. Format: organism-based. Conditions: human alphaherpesvirus 2, WI-38 cells; read-out: TC50 (the source's name).
Series [20] concerns Human alphaherpesvirus 2. Described as §2. Conditions: Human alphaherpesvirus 2, Vero. Format: functional, organism-based, herpes simplex virus. The method, boiled down:
as §3

Regarding `Nc1nc(O)c2ncn(CC(CO)OCP(=O)(O)O)c2n1` (single isomer, unassigned; form 2), the results for the IC50 in series [1], in [2] and in [3] were > 500 µM, 99 µM and 0.8 µM, respectively. Besides, the Selectivity index in [4] is < 1. In addition, the CC50 in [5] and in series [6] was > 310 µM throughout.
As for `C=C[C@H](Cn1cnc2c(O)nc(N)nc21)OCP(=O)(O)O`, the CC50 in [7] was > 1590 µM; in [8], > 1000 µM; in [10], > 300 µM. The values for the IC50 in series [9] and in series [11] were 13 µM and “Not Active”, respectively. For the same molecule, the Selectivity index in series [4] was >77.
For `CC[C@@H](Cn1cnc2c(O)nc(N)nc21)OCP(=O)(O)O`, the CC50 is > 500 µM in series [8], 300 µM in [5] and 300 µM in series [6]. Also, the IC50 (as a rule, the midpoint of a concentration-inhibition curve) in [9] was 252 µM; in [12] it was “Not Active”; in [13], “Not Active”. Besides, the Selectivity index in series [4] is recorded as >2.
Regarding `Nc1nc(O)c2ncn(C[C@H](OCP(=O)(O)O)C3CC3)c2n1`, the CC50 is > 1000 µM in series [8], > 300 µM in series [15] and > 300 µM in series [10]. For the same molecule, the IC50 entry in [14], in [16] and in series [17] was “Not Active” in each case.
As to `C[C@@H](Cn1cnc2c(O)nc(N)nc21)OCP(=O)(O)O`, the values for the CC50 in series [7], in [5] and in series [6] were 12 µM, > 330 µM and > 330 µM, respectively. The figures for the IC50 in series [1], in series [2] and in [3] were 12 µM, 43 µM and 16 µM, respectively. Further, the Selectivity index in [4] is listed as 25.
In the case of `[N-]=[N+]=NCC[C@@H](Cn1cnc2c(O)nc(N)nc21)OCP(=O)(O)O`, the CC50 is > 500 µM in series [8], 300 µM in series [5] and 300 µM in series [6]. For the same molecule, the IC50 entry in series [18], in series [12] and in [13] was “Not Active” each time.
Turning to `Nc1nc(O)c2ncn(CC(CCl)OCP(=O)(O)O)c2n1` (single isomer, unassigned; form 2), the CC50 in series [7] was > 1500 µM; in [8], > 500 µM; in series [5], 300 µM; in series [6] it was 300 µM. In addition, the figures for the IC50 in [1], in [12] and in series [3] were 50 µM, “Not Active” and 112 µM, respectively. Moreover, the Selectivity index in series [4] is > 10.
As for `Nc1nc2c(ncn2CCOCP(=O)(O)O)c(=O)[nH]1` [GS-438], the CC50 in series [7] is 0.2 µM; in [5], 30 µM; in series [6] it was 17 µM. The IC50 in series [1] was 0.2 µM; in series [2], 1.1 µM; in series [3], 0.09 µM. In addition, in [4], the Selectivity index was found to be 75.
Take `[N-]=[N+]=NCC(Cn1cnc2c(O)nc(N)nc21)OCP(=O)(O)O` (single isomer, unassigned; form 1): the CC50 in series [7] was > 1400 µM; in series [8], > 1000 µM; in series [5], > 300 µM; in series [6], > 300 µM. In addition, the IC50 is 5 µM in series [9], “Not Active” in [12] and 33 µM in series [3]. Also, the Selectivity index in [4] is > 200.
On to `Nc1nc(O)c2ncn(CC(CF)OCP(=O)(O)O)c2n1` (single isomer, unassigned; form 1), for which the CC50 in [7] is 427 µM; in series [8], > 500 µM; in series [5] it was > 310 µM; in series [6] it was > 310 µM. Besides, the results for the IC50 in series [1] and in [3] were 8 µM and 136 µM, respectively. Further, in series [4], the Selectivity index is > 63.
For `Nc1nc(O)c2ncn(C[C@@H](CCO)OCP(=O)(O)O)c2n1`, the CC50 was > 450 µM in series [8] and 300 µM in series [6]. In addition, the IC50 entry in [18] and in [12] was “Not Active” each time.
For `Nc1nc(O)c2ncn(C[C@H](CCF)OCP(=O)(O)O)c2n1`, the CC50 was > 500 µM in [8], 300 µM in series [5] and 300 µM in series [6]. The IC50 result in series [18], in [12] and in series [13] was “Not Active” throughout.
As to `CC[C@H](Cn1cnc2c(O)nc(N)nc21)OCP(=O)(O)O`, the results for the CC50 in [8], in [19] and in series [10] were 1000 µM, > 300 µM and > 300 µM, respectively. Moreover, the values for the IC50 in series [9], in series [16] and in [17] were 54 µM, “Not Active” and “Not Active”, respectively. The Selectivity index in series [4] was found to be 19.
Consider `Nc1nc2c(ncn2CC(CO)OCP(=O)(O)O)c(=O)[nH]1` (single isomer, unassigned; form 1), for which the CC50 in [8] was > 500 µM; in series [5], > 310 µM; in [6] it was > 310 µM. Further, the IC50 was determined as 500 µM in series [1], 1.6 µM in series [3] and 97 µM in series [20]. Moreover, the Selectivity index in series [4] was > 1.
For the molecule `C[C@H](Cn1cnc2c(O)nc(N)nc21)OCP(=O)(O)O`, the CC50 in series [7] was 180 µM; in series [8], > 500 µM; in [5] it was > 330 µM; in series [6], > 330 µM. The values for the 50% inhibitory concentration (IC50) in series [1], in series [2] and in series [3] were 1 µM, 82 µM and 16 µM, respectively. For the same molecule, in series [4], the Selectivity index was >500.
As for `Nc1nc(O)c2ncn(CC(CF)OCP(=O)(O)O)c2n1` (single isomer, unassigned; form 2), the CC50 is 93 µM in [7], > 500 µM in series [8], > 310 µM in series [5] and > 310 µM in series [6]. Further, the results for the IC50 in series [1] and in series [3] were 7 µM and 150 µM, respectively. The Selectivity index in series [4] was > 71.
In the case of `Nc1nc(O)c2ncn(C[C@H](CCO)OCP(=O)(O)O)c2n1`, the CC50 is > 500 µM in [8], > 300 µM in series [5] and 300 µM in series [6]. Moreover, the figures for the IC50 entry in series [18], in series [12] and in series [3] were “Not Active”, “Not Active” and 162 µM, respectively.
In the case of `[N-]=[N+]=NCC(Cn1cnc2c(O)nc(N)nc21)OCP(=O)(O)O` (single isomer, unassigned; form 2), the CC50 in series [7] is 134 µM; in series [8] it was > 1000 µM; in [5], > 300 µM; in [6] it was > 300 µM. Moreover, the IC50 is 51 µM in [9], “Not Active” in series [12] and 15 µM in series [3]. The Selectivity index in [4] is > 20.
Take `C=C[C@@H](Cn1cnc2c(O)nc(N)nc21)OCP(=O)(O)O`: the CC50 in [7] was > 1590 µM; in series [8], > 1000 µM; in series [5], > 300 µM; in series [6] it was 300 µM. The IC50 is 49 µM in [9], “Not Active” in series [12] and “Not Active” in [13]. For the same molecule, the Selectivity index in [4] is listed as >20.
For `Nc1nc(O)c2ncn(C[C@@H](OCP(=O)(O)O)C3CC3)c2n1`, the results for the CC50 in [8] and in series [6] were 91 µM and 300 µM, respectively. Moreover, the IC50 entry in [14] and in [12] was “Not Active” each time.
As to `Nc1nc(O)c2ncn(CC(CCl)OCP(=O)(O)O)c2n1` (single isomer, unassigned; form 1), the CC50 was 870 µM in series [7], > 500 µM in [8], > 300 µM in [5] and > 300 µM in series [6]. Also, the IC50 in series [1] is 45 µM; in series [12], “Not Active”; in series [3], 51 µM. Further, the Selectivity index in [4] was > 11.

The values above are taken from ChEMBL document CHEMBL1126801, “Synthesis and antiviral activity of 2'-substituted 9-[2-(phosphonomethoxy)ethyl]guanine analogues” (J Med Chem, 1993).
